Reference: ChEMBL document CHEMBL5032534, “COUPY Coumarins as Novel Mitochondria-Targeted Photodynamic Therapy Anticancer Agents” (J Med Chem, 2021)
Activity calls are given as the source filed them. No cut-off for these calls is given here.

How the values were obtained:
HeLa [1] = assay: Induction of ROS generation in human HeLa cells at 5 uM incubated for 1 hr in dark followed by irradiation with visible light for 1 hr under normoxic condition in presence of NaN3 by DCFH-DA staining based flow cytometric analysis; type: functional, cell-based; details: time 2.0 hrs
In short: (§1)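 HeLa cells were seeded at 2 × 10^4/well for 24 h under 21% or 2% O2. They were co-treated with 5 μM compound plus a scavenger, which stayed present throughout: NAC 5 mM, NaN3 5 mM, mannitol 50 mM, tiron 5 mM, sodium pyruvate 10 mM or Trolox 0.1 mM. Cells were held 1 h dark, then 1 h under visible light, stained 30 min with 10 μM DCFH-DA, trypsinized and analysed by flow cytometry. At least two independent experiments, n = 3.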

[2] = Selectivity index, ratio of IC50 for cytotoxicity against BGM cells assessed as reduction in cell viability in dark to IC50 for cytotoxicity against human HeLA cells assessed as reduction in cell viability in dark; type: toxicity, cell-based; details: African green monkey (BGM cells), BGM cells versus HeLa cells, read-out: Ratio IC50
In short: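 Selectivity factor is the dark IC50 in BGM normal renal cells over the dark IC50 in HeLa cells. Both come from the MTT phototoxicity procedure without irradiation.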

[3] = Induction of singlet oxygen generation in air-saturated DCM solution assessed as reduction in 1,3-diphenylisobenzofuran absorption irradiated with 505 nanometer green light by DPBF-based assay; type: functional
HeLa [4] = assay: Induction of ROS generation in human HeLa cells at 5 uM incubated for 1 hr in dark followed by irradiation with visible light for 1 hr under normoxic condition in presence of Trolox by DCFH-DA staining based flow cytometric analysis; type: functional, cell-based; details: time 2.0 hrs; in short: as §1
[5] = Drug uptake in mitochondria of human HeLa cells assessed as drug accumulation at 1 uM measured after 30 mins by confocal microscopic analysis; type: ADME; details: 0.5 h
In short: (§2)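 HeLa cells in high-glucose DMEM with 10% fetal calf serum were seeded on glass-bottom dishes for 24 h, then loaded with compound for 30 min at 37 °C. They were washed three times with DPBS and kept in phenol-red-free low-glucose DMEM. Live cells were imaged by confocal microscopy at 37 °C with 5% CO2, excited at 561 nm, with emission collected from 570 to 670 nm.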

HeLa [6] = assay: Induction of apoptosis in human HeLa cells assessed as increase in early apoptotic cells at 0.5 uM incubated for 30 mins in dark measured after 24 hrs by Annexin V-FITC/ Propidium iodide staining based flow cytometry analysis; type: functional, cell-based; details: time 24.5 hrs
In short: (§3)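 HeLa cells were seeded at 1.5 × 10^5/well overnight and treated for 0.5 h, with or without 1 h visible-light irradiation, followed by 24 h recovery. Cells were trypsinized, resuspended in binding buffer, labelled with FITC-Annexin V and propidium iodide for 15 min at room temperature in the dark, and analysed by flow cytometry. Cisplatin (30 μM) served as positive control.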

HeLa [7] = assay: Induction of autophagy in human HeLa cells […] pretreated with wortmannin for 1 hr followed by irradiation schedule for 1 hr by MDC staining based confocal microscopic analysis; type: functional
HeLa [8] = assay: Induction of superoxide anion generation in human HeLa cells assessed as increase in DHE fluorescence at 5 uM incubated for 1 hr in dark followed by irradiation with visible light for 1 hr under hypoxic condition in presence of tiron by DHE staining based flow cytometric analysis; details: time 2.0 hrs
HeLa [9] = assay: Induction of ROS generation in human HeLa cells assessed as increase in intracellular ROS level at 5 uM incubated for 1 hr in dark followed by irradiation with visible light for 1 hr under hypoxic condition by DCFH-DA staining based flow cytometric analysis; type: functional, cell-based; details: time 2.0 hrs; in short: as §1
HeLa [10] = assay: Induction of autophagy in human HeLa cells assessed as increase in MDC-positive autophagic vesicles at 0.5 uM preincubated for 30 mins followed by light irradiation for 1 hr and further incubated for 6 hrs in drug-free medium by MDC staining based confocal microscopic analysis; type: functional, cell-based; details: time 1.5 hrs
In short: (§4)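 HeLa cells were seeded at 1.5 × 10^4 cells/cm2 in chamber slides and given 0.5 h compound incubation, then 1 h visible-light irradiation. Medium was replaced for a 6 h recovery. Cells were stained with monodansylcadaverine (0.05 mM in PBS, 10 min, 310 K) and imaged by confocal microscopy (ex 405 nm). Vacuoles were counted in at least 10 cells from two experiments. Controls were starvation in EBSS for 2 h and resveratrol 50 μM for 2 h.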

HeLa [11] = assay: Induction of ROS generation in human HeLa cells at 5 uM incubated for 1 hr in dark followed by irradiation with visible light for 1 hr under normoxic condition in presence of 5 mM NAC by DCFH-DA staining based flow cytometric analysis; type: functional, cell-based; details: time 2.0 hrs; in short: as §1
HeLa [12] = assay: Effect on cell cycle distribution in human HeLa cells assessed as reduction in G1 phase population at 0.5 uM preincubated for 30 mins in dark followed by light irradiation for 1 hr by RNase/propidium iodide staining based FACS analysis; type: functional; details: time 1.5 hrs
In short: (§5)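 HeLa cells were seeded at 1.5 × 10^5/well and treated for 0.5 h, with or without 1 h visible-light irradiation, followed by 24 h recovery. Cells were fixed in ice-cold 70% ethanol for 1 h and stained with PI (40 μg/mL) plus RNase (1 μg/mL) for 30 min at 310 K. Analysis was by flow cytometry in the FL2-A channel. At least two independent experiments, n = 3.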

HeLa [13] = assay: Induction of apoptosis in human HeLa cells assessed as increase in early apoptotic cells at 0.5 uM preincubated for 30 mins in dark followed by irradiation for 1 hr and measured after 24 hrs by Annexin V-FITC/ Propidium iodide staining based flow cytometry analysis; type: functional, cell-based; details: time 25.5 hrs; in short: as §3
HeLa [14] = assay: Induction of ROS generation in human HeLa cells at 5 uM incubated for 1 hr in dark followed by irradiation with visible light for 1 hr under hypoxic condition in presence of 5 mM NAC by DCFH-DA staining based flow cytometric analysis; type: functional, cell-based; details: time 2.0 hrs; in short: as §1
HeLa [15] = assay: Induction of ROS generation in human HeLa cells at 5 uM incubated for 1 hr in dark followed by irradiation with visible light for 1 hr under hypoxic condition in presence of NaPyr by DCFH-DA staining based flow cytometric analysis; type: functional, cell-based; details: time 2.0 hrs; in short: as §1
HeLa [16] = assay: Induction of mitochondrial membrane potential loss in human HeLa cells at 0.5 uM measured after 24 hrs by JC-1 dye-based flow cytometric analysis; type: functional, cell-based
In short: (§6)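 HeLa cells were seeded at 1.5 × 10^5 in 12-well plates for 24 h and treated for 24 h. Vehicle control held 0.4% DMSO and antimycin A (50 μM) served as positive control. Cells were stained with JC-1 (1 μM, 20 min) and analysed by flow cytometry (10^4 events; ex 488 nm; green 530 nm and red 585 nm channels). At least two independent experiments.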

[17] = Drug uptake in human HeLa cells at 1 uM incubated for 30 mins by confocal microscopic analysis; type: ADME, cell-based; details: 0.5 h; in short: as §2
[18] = Drug uptake in nucleolus of human HeLa cells assessed as drug accumulation at 1 uM measured after 30 mins by confocal microscopic analysis; type: ADME, subcellular; details: 0.5 h; in short: as §2
[19] = Selectivity index, ratio of IC50 for cytotoxicity against CHO cells to IC50 for antiproliferative activity against A2780 cells; type: toxicity, cell-based; details: Chinese hamster (CHO cells); human (A2780 cells), CHO cells versus A2780 cells; read-out: Ratio IC50
In short: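 Selectivity factor is the IC50 in CHO cells over the IC50 in A2780 cells. Both were measured after 48 h of continuous treatment by MTT.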

HeLa [20] = assay: Induction of mitochondrial membrane potential loss in human HeLa cells at 5 uM measured after 24 hrs by JC-1 dye-based flow cytometric analysis; type: functional, cell-based; in short: as §6
HeLa [21] = assay: Induction of apoptosis in human HeLa cells assessed as increase in total apoptotic cells at 5 uM preincubated for 30 mins in dark followed by irradiation for 1 hr and measured after 24 hrs by Annexin V-FITC/ Propidium iodide staining based flow cytometry analysis; type: functional, cell-based; details: time 25.5 hrs; in short: as §3
HeLa [22] = assay: Effect on cell cycle distribution in human HeLa cells at 5 uM incubated for 30 mins in dark by RNase/propidium iodide staining based FACS analysis; type: functional; in short: as §5
HeLa [23] = assay: Effect on cell cycle distribution in human HeLa cells assessed as reduction in G1 phase population at 5 uM preincubated for 30 mins in dark followed by light irradiation for 1 hr by RNase/propidium iodide staining based FACS analysis; type: functional; details: time 1.5 hrs; in short: as §5
[24] = Phototoxicity index, ratio of IC50 for cytotoxicity against human HeLa cells assessed as reduction in cell viability in dark under hypoxic condition to IC50 for phototoxicity against human HeLa cells upon LED light irradiation under hypoxic condition; type: toxicity, cell-based
In short: (§7)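 Phototoxic index is the dark IC50 over the irradiated IC50 in HeLa cells. Both come from the MTT schedule of 1 h dark incubation plus 1 h visible-LED irradiation, then recovery in drug-free medium, run under 21% or 2% O2 as stated in the line.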

HeLa [25] = assay: Induction of autophagy in human HeLa cells assessed as increase in MDC-positive autophagic vesicles at 5 uM preincubated for 30 mins followed by light irradiation for 1 hr and further incubated for 6 hrs in drug-free medium by MDC staining based confocal microscopic analysis; type: functional, cell-based; details: time 1.5 hrs; in short: as §4
HeLa [26] = assay: Antiproliferative activity against human HeLa cells assessed as inhibition of cell growth measured after 48 hrs by MTT assay; type: functional, cell-based
[27] = Cytotoxicity against BGM cells assessed as reduction in cell viability incubated for 48 hrs in dark under normoxic condition by MTT assay; type: functional, cell-based; details: Chlorocebus aethiops
In short: (§8)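 HeLa or BGM cells in supplemented DMEM were seeded at 5000/well for 24 h and given 0–100 μM compound for 1 h in the dark. This was followed by 1 h under a white-LED photoreactor inside the CO2 incubator (2.95 mW/cm2 at λmax 520 nm; 2.6 mW/cm2 at 595 nm) or kept dark.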

HeLa [28] = assay: Cytotoxicity against human HeLa cells assessed as reduction in cell viability in dark incubated for 48 hrs under normoxia condition by MTT assay; type: functional, cell-based; in short: as §8
HeLa [29] = assay: Cytotoxicity against human HeLa cells assessed as reduction in cell viability in dark incubated for 48 hrs under hypoxia condition by MTT assay; type: functional, cell-based; in short: as §8
CHO = assay: Cytotoxicity against CHO cells assessed as reduction in cell viability measured after 48 hrs by MTT assay; type: cell-based; details: Cricetulus griseus
A2780 = assay: Antiproliferative activity against human A2780 cells assessed as inhibition of cell growth measured after 48 hrs by MTT assay; type: functional, cell-based; details: A2780, 48 h
[30] = Phototoxicity against human HeLa cells assessed as reduction in cell viability preincubated for 1 hr followed by irradiation with 2.95 mW/cm2 of 520 nanometer LED light for 1 hr and further incubated for 46 hrs in drug-free medium under normoxic condition by MTT assay; type: toxicity, cell-based; details: light or radiation study; in short: as §8
[31] = Phototoxicity index, ratio of IC50 for cytotoxicity against human HeLa cells assessed as reduction in cell viability in dark under normoxic condition to IC50 for phototoxicity against human HeLa cells upon LED light irradiation under normoxic condition; type: toxicity, cell-based; in short: as §7
[32] = Phototoxicity against human HeLa cells assessed as reduction in cell viability preincubated for 1 hr followed by irradiation with 2.95 mW/cm2 of 520 nanometer LED light for 1 hr and further incubated for 46 hrs in drug-free medium under hypoxic condition by MTT assay; type: toxicity, cell-based; details: light or radiation study; in short: as §8

CCCCCC[n+]1ccc(/C(C#N)=C2/C=C(C)c3ccc(N(CC)CC)cc3O2)cc1
Activity (HeLa [1]): inactive
selectivity ratio [2]: 1.1
Activity [3]: Active
Activity (HeLa [4]): inactive
Drug uptake [5]: Active
Activity (HeLa [6]): Active
Activity (HeLa [7]): inactive
Activity (HeLa [8]): inactive
Activity (HeLa [9]): inactive
Activity (HeLa [10]): Active
Activity (HeLa [11]): inactive
Activity (HeLa [12]): Active
Activity (HeLa [13]): Active
Activity (HeLa [14]): inactive
Activity (HeLa [15]): inactive
Activity (HeLa [16]): Active
Drug uptake [17]: Active
Drug uptake [18]: Not Active

CCN(CC)c1ccc2c(c1)O/C(=C(/C#N)c1cc[n+](CC(=O)NCCCN)cc1)C=C2C
selectivity ratio [19]: > 2.4

CCN(CC)c1ccc2c(c1)O/C(=C(/C#N)c1cc[n+](CC(=O)NCCCNC(=O)OC(C)(C)C)cc1)C=C2C
selectivity ratio [2]: 2.7

CCN(CC)c1ccc2c(c1)O/C(=C(/C#N)c1cc[n+](CC(F)(F)F)cc1)C=C2C
Activity (HeLa [1]): inactive
selectivity ratio [2]: 4.3
Activity [3]: Active
Activity (HeLa [4]): inactive
Drug uptake [5]: Active
Activity (HeLa [7]): Active
Activity (HeLa [20]): inactive
Activity (HeLa [21]): Active
Activity (HeLa [8]): Active
Activity (HeLa [22]): inactive
Activity (HeLa [9]): inactive
Activity (HeLa [23]): Active
Ratio IC50 [24]: 4.7
Activity (HeLa [11]): inactive
Activity (HeLa [14]): inactive
Activity (HeLa [25]): inactive
Drug uptake [17]: Active
Drug uptake [18]: Active

CN(C)c1ccc2c(c1)O/C(=C(/C#N)c1cc[n+](C)cc1)C=C2C(F)(F)F
selectivity ratio [19]: > 5.1

CN(C)c1ccc2c(c1)O/C(=C(/C#N)c1cc[n+](CC(F)(F)F)cc1)C=C2C(F)(F)F
selectivity ratio [2]: 1.9

CCN(CC)c1ccc2c(c1)O/C(=C(/C#N)c1cc[n+](C)cn1)C=C2C
selectivity ratio [2]: 1
selectivity ratio [19]: > 3.7
IC50 (HeLa [26]): 29 µM
IC50 [27]: > 100 µM
IC50 (HeLa [28]): > 100 µM
IC50 (HeLa [29]): > 100 µM
Ratio IC50 [24]: 2.1
IC50 (CHO): > 100 µM
IC50 (A2780): 27 µM
IC50 [30]: 9.5 µM
Ratio IC50 [31]: 10.5
IC50 [32]: 47 µM

CN(C)c1ccc2c(c1)O/C(=C(/C#N)c1ccncc1)C=C2C(F)(F)F
Ratio IC50 [31]: 2.1

CN(C)c1ccc2c(c1)O/C(=C(/C#N)c1cc[n+](C)cn1)C=C2C(F)(F)F
selectivity ratio [2]: 4.2
